Experimental data from ChEMBL document CHEMBL3627690, “Scaffold-Hopping and Structure-Based Discovery of Potent, Selective, And Brain Penetrant N-(1H-Pyrazol-3-yl)pyridin-2-amine Inhibitors of Dual Leucine Zipper Kinase (DLK, MAP3K12)” (J Med Chem, 2015).
pIC50: −log10 of the molar value.

Key:
[1] = biological target: Ribosomal protein S6 kinase beta-1 (Homo sapiens) (UniProt P23443); experiment: Inhibition of p70S6K (unknown origin) at 1 uM by FRET method
Procedure, shortened: (§1)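 Single-point screen at 1 uM against a panel of 58 representative kinases. Readout was labeled-peptide phosphorylation by FRET (Z′-LYTE), using the vendor's protocols.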

[2] = biological target: Ribosomal protein S6 kinase alpha-3 (Homo sapiens) (UniProt P51812); experiment: Inhibition of Rsk2 (unknown origin) at 1 uM by FRET method; procedure, shortened: as §1
[3] = biological target: Proto-oncogene tyrosine-protein kinase receptor Ret (Homo sapiens) (UniProt P07949); experiment: Inhibition of Ret (unknown origin) at 1 uM by FRET method; procedure, shortened: as §1
[4] = biological target: Inhibitor of nuclear factor kappa-B kinase subunit beta (Homo sapiens) (UniProt O14920); experiment: Inhibition of IKKbeta (unknown origin) at 1 uM by FRET method
Procedure, shortened: (§2)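 SelectScreen panel of 58 kinases, each tested at a single 1 µM compound concentration. Read-out was Z′-LYTE FRET of labeled peptide phosphorylation, run by the vendor's protocols, reported as percent inhibition.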

[5] = biological target: BDNF/NT-3 growth factors receptor (Homo sapiens, UniProt Q16620); experiment: Inhibition of TrkB (unknown origin) by FRET method
Procedure, shortened: (§3)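 Biochemical IC50 determination from a 10-point dose-response in an enzymatic Z′-LYTE assay. Labeled-peptide phosphorylation was read by FRET under the vendor's protocols.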

[6] = Plasma clearance in […] rat at 0.4 or 1 mg/kg, iv and 1 or 5 mg/kg, po; type: ADME, organism-based
Procedure, shortened: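 Rat PK: iv dosing at 0.4 or 1 mg/kg as a 60% PEG solution, po dosing at 1 or 5 mg/kg as an aqueous suspension with 1% methylcellulose.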

[7] = biological target: Casein kinase I isoform gamma-2 (Homo sapiens) (UniProt P78368); experiment: Inhibition of CK1gamma2 (unknown origin) at 1 uM by FRET method; procedure, shortened: as §2
human MDR1 [8] = experiment: Permeability across apical to basolateral side in MDCK cells transfected with human MDR1 at 5 uM by LC-MS/MS analysis; conditions: dog
[9] = biological target: Fibroblast growth factor receptor 1 (Homo sapiens) (UniProt P11362); experiment: Inhibition of FGFR1 (unknown origin) at 1 uM by FRET method; procedure, shortened: as §2
TAK1/TAB1 (Homo sapiens) = TAK1/TAB1 (Homo sapiens) (UniProt Q15750+O43318); experiment: Inhibition of TAK1-TAB1 (unknown origin) at 1 uM by FRET method; type: protein-complex assay; procedure, shortened: as §1
[10] = Tmax in mouse at 50 mg/kg, po; type: ADME, organism-based; conditions: in vivo
Procedure, shortened: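 Mice were dosed orally at 50 mg/kg as a methylcellulose suspension. Exposure was sampled over 0–6 h, and free brain concentration was determined at 6 h.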

[11] = biological target: Tyrosine-protein kinase BTK (Homo sapiens) (UniProt Q06187); experiment: Inhibition of BTK (unknown origin) at 1 uM by FRET method; procedure, shortened: as §2
[12] = biological target: Non-receptor tyrosine-protein kinase TYK2 (Homo sapiens) (UniProt P29597); experiment: Inhibition of TYK2 (unknown origin) at 1 uM by FRET method; procedure, shortened: as §1
[13] = biological target: T1, Mitogen-activated protein kinase 8 (Homo sapiens, UniProt P45983); experiment: Inhibition of JNK1 (unknown origin) by FRET method
Procedure, shortened: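 JNK1, JNK2 and JNK3 IC50 values came from a 10-point dose–response enzymatic assay.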

HEK293 = experiment: Effect on total JNK protein level in HEK293 cells transfected with Flag DLK (unknown origin) at 0.1 to 10 uM incubated for 5 hrs by Western blot analysis; conditions: human, hek293, 5 h
[14] = biological target: T1, Mitogen-activated protein kinase 8; experiment: Inhibition of JNK1alpha1(unknown origin) at 1 uM by FRET method; procedure, shortened: as §2
[15] = biological target: cAMP-dependent protein kinase (PKA) (Homo sapiens) (UniProt P22694+P17612+P22612); experiment: Inhibition of PKA (unknown origin) at 1 uM by FRET method; type: protein assay; procedure, shortened: as §1
[16] = biological target: MAP kinase-activated protein kinase 2 (Homo sapiens) (UniProt P49137); experiment: Inhibition of MAPKAPK2 (unknown origin) at 1 uM by FRET method; procedure, shortened: as §2
[17] = biological target: Protein kinase C beta type (Homo sapiens) (UniProt P05771); experiment: Inhibition of PKCbeta1 (unknown origin) at 1 uM by FRET method; procedure, shortened: as §1
[18] = biological target: Mitogen-activated protein kinase kinase kinase 8 (Homo sapiens) (UniProt P41279); experiment: Inhibition of Cot (unknown origin) at 1 uM by FRET method; procedure, shortened: as §2
human MDR1 [19] = experiment: Efflux ratio of permeability across basolateral to apical over apical to basolateral side in MDCK cells transfected with human MDR1 at 5 uM by LC-MS/MS analysis; conditions: dog
[20] = biological target: Mitogen-activated protein kinase kinase kinase 11 (Homo sapiens, UniProt Q16584); experiment: Inhibition of MLK3 (unknown origin) by FRET method; procedure, shortened: as §3
[21] = biological target: Receptor-type tyrosine-protein kinase FLT3 (Homo sapiens) (UniProt P36888); conditions: 1 uM
[22] = biological target: Serine/threonine-protein kinase PAK 4 (Homo sapiens) (UniProt O96013); experiment: Inhibition of PAK4 (unknown origin) at 1 uM by FRET method; procedure, shortened: as §1
[23] = biological target: Vascular endothelial growth factor receptor 2 (Homo sapiens) (UniProt P35968); experiment: Inhibition of KDR (unknown origin) at 1 uM by FRET method; procedure, shortened: as §2
[24] = biological target: Serine/threonine-protein kinase Nek1 (Homo sapiens) (UniProt Q96PY6); experiment: Inhibition of NEK1 (unknown origin) at 1 uM by FRET method; procedure, shortened: as §1
[25] = biological target: Casein kinase II subunit alpha (Homo sapiens) (UniProt P68400); experiment: Inhibition of CK2alpha1 (unknown origin) at 1 uM by FRET method; procedure, shortened: as §2
[26] = biological target: Mitogen-activated protein kinase kinase kinase kinase 4 (Homo sapiens) (UniProt O95819); experiment: Inhibition of MAP4K4 (unknown origin) at 1 uM by FRET method; procedure, shortened: as §2
Sequence of Mitogen-activated protein kinase kinase kinase kinase 4 (Homo sapiens) (O95819 2-1239 limits assumed): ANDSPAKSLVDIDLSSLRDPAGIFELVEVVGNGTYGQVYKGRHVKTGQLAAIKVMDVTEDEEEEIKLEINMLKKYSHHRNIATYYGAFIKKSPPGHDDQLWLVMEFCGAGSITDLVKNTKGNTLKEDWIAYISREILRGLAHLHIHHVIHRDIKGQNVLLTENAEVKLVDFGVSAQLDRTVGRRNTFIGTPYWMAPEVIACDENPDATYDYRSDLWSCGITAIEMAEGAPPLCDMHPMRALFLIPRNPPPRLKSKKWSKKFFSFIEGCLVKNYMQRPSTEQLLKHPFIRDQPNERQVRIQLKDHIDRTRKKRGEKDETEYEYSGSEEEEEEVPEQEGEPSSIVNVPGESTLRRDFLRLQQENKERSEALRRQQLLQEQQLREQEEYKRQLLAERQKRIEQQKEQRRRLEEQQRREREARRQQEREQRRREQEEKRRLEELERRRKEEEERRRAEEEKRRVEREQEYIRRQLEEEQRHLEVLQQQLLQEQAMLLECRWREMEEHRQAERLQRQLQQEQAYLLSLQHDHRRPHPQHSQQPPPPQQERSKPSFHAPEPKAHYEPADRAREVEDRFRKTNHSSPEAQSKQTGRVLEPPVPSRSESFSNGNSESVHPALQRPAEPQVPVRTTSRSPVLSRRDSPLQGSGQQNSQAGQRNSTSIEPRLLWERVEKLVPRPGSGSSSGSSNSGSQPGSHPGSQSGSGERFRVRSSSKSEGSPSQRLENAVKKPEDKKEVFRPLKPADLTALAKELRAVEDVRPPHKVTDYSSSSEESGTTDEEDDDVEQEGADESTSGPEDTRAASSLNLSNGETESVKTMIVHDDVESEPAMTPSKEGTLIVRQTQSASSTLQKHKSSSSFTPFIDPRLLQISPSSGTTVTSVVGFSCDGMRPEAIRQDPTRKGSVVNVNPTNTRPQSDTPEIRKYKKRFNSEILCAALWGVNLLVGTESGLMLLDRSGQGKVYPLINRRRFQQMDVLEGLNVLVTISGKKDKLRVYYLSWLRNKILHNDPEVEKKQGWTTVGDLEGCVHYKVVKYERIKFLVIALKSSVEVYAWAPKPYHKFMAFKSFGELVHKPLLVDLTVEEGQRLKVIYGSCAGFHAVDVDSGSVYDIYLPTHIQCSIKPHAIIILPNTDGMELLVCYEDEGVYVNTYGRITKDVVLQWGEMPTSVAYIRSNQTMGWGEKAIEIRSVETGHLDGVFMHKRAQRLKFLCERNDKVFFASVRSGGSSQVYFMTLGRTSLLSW

T1 sequence (P45983 whole entry): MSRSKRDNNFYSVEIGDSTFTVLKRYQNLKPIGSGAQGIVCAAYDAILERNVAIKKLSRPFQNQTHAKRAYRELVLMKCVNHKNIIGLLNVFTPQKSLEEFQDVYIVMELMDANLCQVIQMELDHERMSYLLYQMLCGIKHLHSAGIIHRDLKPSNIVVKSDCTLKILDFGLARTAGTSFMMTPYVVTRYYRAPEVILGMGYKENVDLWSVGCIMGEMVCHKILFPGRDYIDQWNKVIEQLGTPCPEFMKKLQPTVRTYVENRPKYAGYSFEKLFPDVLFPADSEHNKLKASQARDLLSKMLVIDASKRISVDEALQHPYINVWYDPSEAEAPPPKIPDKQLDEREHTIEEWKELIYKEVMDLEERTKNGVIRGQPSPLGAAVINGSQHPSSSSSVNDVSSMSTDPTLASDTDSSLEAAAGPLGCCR
Sequence of Proto-oncogene tyrosine-protein kinase receptor Ret (Homo sapiens) (P07949 whole entry): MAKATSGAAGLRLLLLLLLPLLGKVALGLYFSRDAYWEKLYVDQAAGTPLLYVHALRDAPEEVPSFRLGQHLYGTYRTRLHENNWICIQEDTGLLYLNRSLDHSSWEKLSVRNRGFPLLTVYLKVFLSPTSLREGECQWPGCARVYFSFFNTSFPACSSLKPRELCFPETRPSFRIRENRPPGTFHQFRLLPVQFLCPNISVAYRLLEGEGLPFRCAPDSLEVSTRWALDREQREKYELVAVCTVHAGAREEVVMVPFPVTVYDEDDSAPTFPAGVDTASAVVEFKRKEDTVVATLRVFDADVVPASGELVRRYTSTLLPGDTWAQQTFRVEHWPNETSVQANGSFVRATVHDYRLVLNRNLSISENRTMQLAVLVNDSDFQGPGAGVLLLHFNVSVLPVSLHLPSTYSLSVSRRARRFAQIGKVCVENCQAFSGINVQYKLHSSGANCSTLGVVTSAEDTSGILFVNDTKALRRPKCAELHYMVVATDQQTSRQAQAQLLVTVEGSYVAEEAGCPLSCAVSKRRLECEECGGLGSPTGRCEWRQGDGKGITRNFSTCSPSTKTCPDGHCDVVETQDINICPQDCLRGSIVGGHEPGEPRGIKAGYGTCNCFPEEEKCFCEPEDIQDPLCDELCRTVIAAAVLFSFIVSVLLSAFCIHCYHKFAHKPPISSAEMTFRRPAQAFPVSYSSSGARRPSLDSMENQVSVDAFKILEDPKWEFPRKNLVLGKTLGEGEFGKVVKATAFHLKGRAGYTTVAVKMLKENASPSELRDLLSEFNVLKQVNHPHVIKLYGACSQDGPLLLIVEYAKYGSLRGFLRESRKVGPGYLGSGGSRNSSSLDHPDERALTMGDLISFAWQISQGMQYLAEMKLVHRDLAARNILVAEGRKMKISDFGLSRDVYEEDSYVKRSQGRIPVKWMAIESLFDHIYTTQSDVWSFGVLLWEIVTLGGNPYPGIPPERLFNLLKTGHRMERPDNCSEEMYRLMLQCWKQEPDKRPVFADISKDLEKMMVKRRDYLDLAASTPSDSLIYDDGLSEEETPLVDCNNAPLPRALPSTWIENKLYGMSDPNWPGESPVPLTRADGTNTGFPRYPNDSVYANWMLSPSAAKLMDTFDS
Sequence of Protein kinase C beta type (Homo sapiens) (P05771 2-671 limits assumed): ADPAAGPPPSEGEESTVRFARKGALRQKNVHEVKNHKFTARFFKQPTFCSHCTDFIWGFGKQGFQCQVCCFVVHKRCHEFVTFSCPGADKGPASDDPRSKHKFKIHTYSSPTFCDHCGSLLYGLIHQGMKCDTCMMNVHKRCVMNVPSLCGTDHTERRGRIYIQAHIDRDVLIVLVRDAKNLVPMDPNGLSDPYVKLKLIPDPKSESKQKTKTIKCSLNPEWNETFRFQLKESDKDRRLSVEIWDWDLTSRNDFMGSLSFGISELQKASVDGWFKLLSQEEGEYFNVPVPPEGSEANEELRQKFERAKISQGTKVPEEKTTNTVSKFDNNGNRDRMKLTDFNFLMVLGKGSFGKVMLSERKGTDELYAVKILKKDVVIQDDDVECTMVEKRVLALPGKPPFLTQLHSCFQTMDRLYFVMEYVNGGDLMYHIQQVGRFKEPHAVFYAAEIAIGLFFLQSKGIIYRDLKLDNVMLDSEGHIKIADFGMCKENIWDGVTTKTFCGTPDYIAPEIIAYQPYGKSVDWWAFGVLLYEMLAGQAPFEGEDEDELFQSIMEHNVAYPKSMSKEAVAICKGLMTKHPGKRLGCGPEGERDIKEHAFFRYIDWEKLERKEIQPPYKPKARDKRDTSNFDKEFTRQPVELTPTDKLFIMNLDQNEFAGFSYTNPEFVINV
Sequence of Casein kinase II subunit alpha (Homo sapiens) (P68400 whole entry, looked up): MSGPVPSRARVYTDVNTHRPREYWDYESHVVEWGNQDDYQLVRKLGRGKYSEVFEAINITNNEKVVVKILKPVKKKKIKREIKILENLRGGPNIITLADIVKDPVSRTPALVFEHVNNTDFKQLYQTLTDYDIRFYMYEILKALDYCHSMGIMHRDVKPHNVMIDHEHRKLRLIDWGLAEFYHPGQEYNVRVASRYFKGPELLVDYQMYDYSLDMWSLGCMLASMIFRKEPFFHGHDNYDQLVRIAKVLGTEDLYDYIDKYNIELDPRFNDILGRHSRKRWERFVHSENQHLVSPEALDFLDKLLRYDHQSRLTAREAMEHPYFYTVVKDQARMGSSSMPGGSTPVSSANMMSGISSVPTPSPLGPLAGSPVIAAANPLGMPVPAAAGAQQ
Sequence of Serine/threonine-protein kinase Nek1 (Homo sapiens) (Q96PY6 whole entry): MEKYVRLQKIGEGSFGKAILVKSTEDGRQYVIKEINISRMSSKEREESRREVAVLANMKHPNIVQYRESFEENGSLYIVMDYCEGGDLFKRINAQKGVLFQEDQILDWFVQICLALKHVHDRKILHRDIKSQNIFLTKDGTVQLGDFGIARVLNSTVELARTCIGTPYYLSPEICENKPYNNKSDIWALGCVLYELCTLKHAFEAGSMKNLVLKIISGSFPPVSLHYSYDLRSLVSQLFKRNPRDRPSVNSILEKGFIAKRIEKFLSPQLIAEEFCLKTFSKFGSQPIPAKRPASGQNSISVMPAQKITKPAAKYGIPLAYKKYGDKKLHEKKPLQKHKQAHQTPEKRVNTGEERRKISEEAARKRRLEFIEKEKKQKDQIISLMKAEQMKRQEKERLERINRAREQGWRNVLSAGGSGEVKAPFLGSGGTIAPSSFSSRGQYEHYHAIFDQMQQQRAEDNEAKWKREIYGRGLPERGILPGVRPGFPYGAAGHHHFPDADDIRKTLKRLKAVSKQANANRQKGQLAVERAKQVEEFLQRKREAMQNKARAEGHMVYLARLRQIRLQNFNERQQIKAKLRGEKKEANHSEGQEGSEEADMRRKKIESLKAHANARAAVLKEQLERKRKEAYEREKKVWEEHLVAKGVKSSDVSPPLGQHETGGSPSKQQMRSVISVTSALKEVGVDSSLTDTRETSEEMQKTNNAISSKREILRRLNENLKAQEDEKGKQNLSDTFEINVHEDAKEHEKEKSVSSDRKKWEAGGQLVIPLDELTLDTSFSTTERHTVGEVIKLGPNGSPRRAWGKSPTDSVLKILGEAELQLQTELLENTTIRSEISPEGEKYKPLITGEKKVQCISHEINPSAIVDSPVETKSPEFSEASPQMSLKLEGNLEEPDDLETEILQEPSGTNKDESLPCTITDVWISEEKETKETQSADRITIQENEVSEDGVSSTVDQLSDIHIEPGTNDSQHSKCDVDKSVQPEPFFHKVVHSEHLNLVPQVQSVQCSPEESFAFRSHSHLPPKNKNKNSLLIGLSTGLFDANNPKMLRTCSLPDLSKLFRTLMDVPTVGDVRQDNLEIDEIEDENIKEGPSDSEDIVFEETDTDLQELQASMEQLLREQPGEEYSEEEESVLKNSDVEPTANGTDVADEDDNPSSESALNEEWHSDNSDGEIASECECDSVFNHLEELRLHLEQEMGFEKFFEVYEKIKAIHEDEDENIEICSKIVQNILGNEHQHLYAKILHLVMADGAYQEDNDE

## N#Cc1ccnc(Nc2cc(C3CCN(C4COC4)CC3)n(C3CCCC3)n2)c1
[1]
  inhibition: 0.8%
[2]
  inhibition: 5.7%
[3]
  inhibition: 29.6%
[4]
  inhibition: 5.4%
[5]
  pIC50: 5.92
[6]
  clearance: 34 mL/min/kg
[7]
  inhibition: 1.8%
Human MDR1 [8]
  Papp A→B at 5 µM: 8.8 ×10⁻⁶ cm/s
[9]
  inhibition: 0.3%
TAK1/TAB1 (Homo sapiens)
  inhibition: 13.6%
[10]
  Tmax: 15 min
[11]
  inhibition: 32.4%
[12]
  inhibition: 25.6%
[13]
  pIC50: 5.98
HEK293
  Activity: Non-toxic
[14]
  inhibition: 4.5%
[15]
  inhibition: 4%
[16]
  inhibition: 6.7%
[17]
  inhibition: 15.9%
[18]
  inhibition: 15.6%
Human MDR1 [19]
  efflux ratio at 5 µM: 1.4
[20]
  pIC50: < 5.00
[21]
  inhibition: 65.4%
[22]
  inhibition: 48%
[23]
  inhibition: 5.2%
[24]
  inhibition: 3.1%
[25]
  inhibition: 1.3%
[26]
  inhibition: 12.1%
